Activity calls are given as the source filed them. The rule behind the calls is not given here.
What was measured:
G411 [1] = assay: Antiproliferative activity against human G411 cells incubated for 9 to 12 days by IncuCyte zoom live-cell imaging analysis; assay type: functional, cell-based
How it was run: (§1)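 Adherent culture on poly-L-ornithine/laminin in serum-free NS-A medium with EGF and bFGF (10 ng/mL each) and heparin. Nine concentrations (3 nM–30 µM), three technical replicates per dose, DMSO control, medium and drug refreshed every 5 days, run until DMSO wells were confluent (9–20 days). Confluence was imaged live and normalized to DMSO. Curves were taken at the 95th percentile of time to DMSO confluence, and AAC was calculated.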

[2] = Antiproliferative activity against human BT147 cells incubated for 9 to 12 days by IncuCyte zoom live-cell imaging analysis; assay type: functional, cell-based
[3] = Antiproliferative activity against human HF6562 cells incubated for 9 to 12 days by IncuCyte zoom live-cell imaging analysis; assay type: functional, cell-based; how it was run: as §1
[4] = target: Protein arginine N-methyltransferase 5 (Homo sapiens) (UniProt O14744); assay: Inhibition of PRMT5 in human G729 cells assessed as reduction in SDMA level at 1 uM after 7 days by Western blot analysis; assay type: cell-based; settings: time 7.0 day
[5] = Drug concentration in NSG mouse plasma at 100 mg/kg, po measured after 24 hrs; assay type: ADME, organism-based
How it was run: (§2)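 Single oral gavage to NSG mice (n = 3) at 25, 50 or 100 mg/kg; a 10× DMSO stock was diluted into 1% HEC/0.25% Tween 80/0.05% antifoam. Sacrifice at 24 h. Plasma came from cardiac-puncture blood. Brains were taken after PBS transcardiac perfusion and flash frozen. LC-MS quantitation used a 10-point standard curve of 10–10,000 ng/mL.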

[6] = Drug concentration in NSG mouse brain at 100 mg/kg, po measured after 24 hrs; assay type: ADME, organism-based; settings: read-out: Ct; how it was run: as §2
[7] = Toxicity in NSG mouse assessed as body weight loss at 50 mg/kg, po administered every other day for 3 weeks; assay type: organism-based; settings: in vivo, 504 h
[8] = Toxicity in NSG mouse assessed as body weight loss at 50 mg/kg, po administered as 3 days on and 4 days off schedule and measured upto 8 weeks; assay type: organism-based; settings: in vivo, 1344 h
How it was run: (§3)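 NSG mice, 3 per group, dosed orally in weekly cycles of 3 days on and 4 days off. Weight and condition were recorded twice weekly. Mice losing more than 20% body weight were sacrificed.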

[9] = Toxicity in NSG mouse assessed as tolerability at 50 mg/kg, po administered as 3 days on and 4 days off schedule and measured upto 8 weeks; assay type: organism-based; settings: in vivo, 1344 h; how it was run: as §3
G411 [10] = assay: Antitumor activity against human G411 xenografted in NSG mouse assessed as mean survival time at 50 mg/kg, po administered as 3 days on and 4 days off schedule for 4 cycles (reference value: 30 days); assay type: functional; settings: time 28 day
How it was run: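 Female NSG mice, 5–10 weeks old, 12 per group. 2 × 10^4 G411 cells were injected stereotactically into the forebrain, 3 mm deep. Oral gavage started 1 week later in vehicle of 1% HEC/0.25% Tween 80/0.05% antifoam, given daily for 3 days then 4 days off, for 4 cycles or until end point. Mice were euthanized at neurological symptoms with domed head. Survival was compared by log-rank test.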

G411 [11] = assay: Antitumor activity against human G411 cells xenografted in NSG mouse assessed as reduction in dense cell growth at 50 mg/kg, po administered as 3 days on and 4 days off schedule for 4 cycles; assay type: functional, organism-based; settings: time 28.0 day
How it was run: (§4)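 Female NSG mice aged 5–10 weeks received 2 × 10^4 G411 GSCs stereotaxically into the forebrain (2 mm lateral, 1 mm posterior to bregma, 3 mm deep). From 1 week post-implant, mice got 50 mg/kg by oral gavage in 1% HEC/0.25% Tween 80/0.05% antifoam, 3 days on/4 off, for 4 cycles or until endpoint. Endpoint brains went to H&E; tumor tissue went to SDMA western blot.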

G411 [12] = assay: In vivo inhibition of PRMT5 in human G411 cells xenografted in NSG mouse assessed as reduction in SDMA level at 50 mg/kg, po administered as 3 days on and 4 days off schedule for 4 cycles; assay type: functional, organism-based; settings: time 28.0 day; how it was run: as §4
[13] = Antiproliferative activity against human BT50 cells incubated for 9 to 12 days by IncuCyte zoom live-cell imaging analysis; assay type: functional, cell-based
[14] = Antiproliferative activity against human G571 cells incubated for 9 to 12 days by IncuCyte zoom live-cell imaging analysis; assay type: functional, cell-based
How it was run: (§5)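 Adherent GSC lines on poly-L-ornithine/laminin in serum-free EGF/bFGF medium were exposed to nine concentrations from 3 nM to 30 µM, with three technical replicates per dose. Exposure lasted 9–20 days until DMSO controls were confluent, with drug-containing medium refreshed every 5 days. IncuCyte confluence was normalized to DMSO. Curves were built at the 95th percentile of DMSO time-to-confluence, and AAC was derived with PharmacoGx.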

[15] = Antiproliferative activity against human G584 cells incubated for 9 to 12 days by IncuCyte zoom live-cell imaging analysis; assay type: functional, cell-based; how it was run: as §5
[16] = Antiproliferative activity against human G567 cells incubated for 9 to 12 days by IncuCyte zoom live-cell imaging analysis; assay type: functional, cell-based; how it was run: as §5
[17] = Antiproliferative activity against human G719 cells incubated for 9 to 12 days by IncuCyte zoom live-cell imaging analysis; assay type: functional, cell-based; how it was run: as §5
[18] = Antiproliferative activity against human G613 cells incubated for 9 to 12 days by IncuCyte zoom live-cell imaging analysis; assay type: functional, cell-based; how it was run: as §5
[19] = Antiproliferative activity against human BT301 cells incubated for 9 to 12 days by IncuCyte zoom live-cell imaging analysis; assay type: functional, cell-based
[20] = Antiproliferative activity against human BT94 cells incubated for 9 to 12 days by IncuCyte zoom live-cell imaging analysis; assay type: functional, cell-based
[21] = Antiproliferative activity against human G637 cells incubated for 9 to 12 days by IncuCyte zoom live-cell imaging analysis; assay type: functional, cell-based; how it was run: as §5
[22] = Antiproliferative activity against human BT67 cells incubated for 9 to 12 days by IncuCyte zoom live-cell imaging analysis; assay type: functional, cell-based
[23] = Antiproliferative activity against human BT238 cells incubated for 9 to 12 days by IncuCyte zoom live-cell imaging analysis; assay type: functional, cell-based
[24] = Antiproliferative activity against human BT189 cells incubated for 9 to 12 days by IncuCyte zoom live-cell imaging analysis; assay type: functional, cell-based
[25] = Antiproliferative activity against human G752 cells incubated for 9 to 12 days by IncuCyte zoom live-cell imaging analysis; assay type: functional, cell-based; how it was run: as §5
G583 = assay: Inhibition of cell growth in human G583 cells pretreated with compound for 14 days followed by compound washout and measured after 14 days; assay type: functional, cell-based; settings: time 14.0 day
How it was run: (§6)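 GSC lines were treated with 1 µM for 14 days. Compound was then washed out, and growth was followed for a further 14 days.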

G561 = assay: Inhibition of cell growth in human G561 cells pretreated with compound for 14 days followed by compound washout and measured after 14 days; assay type: functional, cell-based; settings: time 14.0 day; how it was run: as §6
G837 = assay: Inhibition of cell growth in human G837 cells pretreated with compound for 14 days followed by compound washout and measured after 14 days; assay type: functional, cell-based; settings: time 14.0 day; how it was run: as §6
G411 [26] = assay: Inhibition of cell growth in human G411 cells pretreated with compound for 14 days followed by compound washout and measured after 14 days; assay type: functional, cell-based; settings: time 14.0 day; how it was run: as §6

Protein arginine N-methyltransferase 5 (Homo sapiens), sequence (O14744 whole entry): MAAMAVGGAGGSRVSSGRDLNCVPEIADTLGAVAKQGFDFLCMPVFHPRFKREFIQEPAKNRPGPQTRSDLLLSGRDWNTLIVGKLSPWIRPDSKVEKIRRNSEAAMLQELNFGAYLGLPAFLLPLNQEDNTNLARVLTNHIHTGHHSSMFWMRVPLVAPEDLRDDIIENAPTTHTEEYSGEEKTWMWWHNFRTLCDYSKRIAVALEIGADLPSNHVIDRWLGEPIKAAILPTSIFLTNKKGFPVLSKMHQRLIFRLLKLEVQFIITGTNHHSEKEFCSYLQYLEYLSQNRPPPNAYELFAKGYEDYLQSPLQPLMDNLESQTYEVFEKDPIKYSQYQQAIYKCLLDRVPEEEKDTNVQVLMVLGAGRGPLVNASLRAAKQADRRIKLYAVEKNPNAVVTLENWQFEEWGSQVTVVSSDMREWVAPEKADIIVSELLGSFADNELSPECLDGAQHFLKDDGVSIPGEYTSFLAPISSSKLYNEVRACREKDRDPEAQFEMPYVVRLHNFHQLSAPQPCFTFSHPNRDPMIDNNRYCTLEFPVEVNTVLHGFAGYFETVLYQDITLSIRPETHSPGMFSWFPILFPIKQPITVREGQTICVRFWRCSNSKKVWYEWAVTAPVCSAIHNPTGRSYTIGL

Q: What does the source list for Nc1ncnc2c1ccn2[C@@H]1O[C@H]([C@H](O)c2ccccc2)[C@@H](O)[C@H]1O?
A: EC50 (G411 [1]): 19 nM; IC50 [2]: 10 nM; EC50 [3]: 0.66 nM; inhibition [4]: Active; concentration at 24 h [5]: 159 nM; concentration at 24 h [6]: 269 nM; Activity [7]: > 20%; Activity [8]: < 10%; Activity [9]: Non-Toxic; Time (G411 [10]): 37 days; Activity (G411 [11]): Active; inhibition (G411 [12]): Active; IC50 [13]: 20 nM

Q: For O=C(NC[C@H](O)CN1CCc2ccccc2C1)c1ccnc(NC2CCC2)c1, which IC50 [14] is on record?
A: The IC50 was 45.6 µM.

Q: And the IC50 [15]?
A: Its IC50 is 39 µM.

Q: And the IC50 [16]?
A: Its IC50 is 29.3 µM.

Q: And the IC50 [17]?
A: The IC50 was 9.23 µM.

Q: What about the IC50 [18] of the same compound?
A: The IC50 was 19.2 µM.

Q: And the EC50 (G411 [1])?
A: Its EC50 is 100 nM.

Q: What about the IC50 [19] of the same compound?
A: The IC50 was 100 nM.

Q: What about the IC50 [20] of the same compound?
A: The IC50 was 60 nM.

Q: What about the IC50 [21] of the same compound?
A: Its IC50 is 340 nM.

Q: And the IC50 [22]?
A: Its IC50 is 50 nM.

Q: And the IC50 [23]?
A: Its IC50 is 150 nM.

Q: What about the IC50 [24] of the same compound?
A: The IC50 was 110 nM.

Q: And the IC50 [2]?
A: The IC50 was 170 nM.

Q: And the EC50 [3]?
A: Its EC50 is 63 nM.

Q: And the EC50 [25]?
A: The EC50 was 50 nM.

Q: What about the inhibition [4] of the same compound?
A: Its inhibition is “Active”.

Q: What about the inhibition (G583) of the same compound?
A: Its inhibition is “Active”.

Q: What about the inhibition (G561) of the same compound?
A: Its inhibition is “inactive”.

Q: And the inhibition (G837)?
A: The inhibition was “inactive”.

Q: What about the inhibition (G411 [26]) of the same compound?
A: The inhibition was “inactive”.
